# Results taken from ChEMBL document CHEMBL2034888, “Synthesis, anticonvulsant activity, and neuropathic pain-attenuating activity of N-benzyl 2-amino-2-(hetero)aromatic acetamides” (Bioorg Med Chem, 2012).
# Key:
# Mus musculus [1] = assay: Anticonvulsant activity in ip dosed NMRI mouse assessed as protection against maximal electroshock-induced seizure after 30 mins postdose; type: functional; conditions: 0.5 h
# Summary of the method: (§1)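 Adult male NMRI mice given compound intraperitoneally; maximal electroshock seizure test run 30 min after dosing. Where a dose–response was run, ED50 in mg/kg was derived. Otherwise a minimal active dose was reported, or the percentage of mice protected at a single dose.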
# Mus musculus [2] = assay: Antinociceptive activity in ip dosed NMRI mouse neuropathic pain model assessed as protection against formalin-induced nociceptive behaviour after 30 mins; type: functional; conditions: 0.5 h
# Summary of the method: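 Formalin test in adult male NMRI mice used as a prescreen for pain attenuation, 30 min after ip administration. ED50 in mg/kg was derived where possible. Otherwise the percent protected after a single stated dose was reported.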
# Mus musculus [3] = assay: Anticonvulsant activity in ip dosed NMRI mouse assessed as protection against 6 Hz psychomotor seizure after 30 mins; type: functional; conditions: 0.5 h
# Summary of the method: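 Adult male NMRI mice dosed ip. Psychomotor seizures were induced by 6 Hz stimulation at 44 mA, 30 min after administration. ED50 in mg/kg was derived where determinable, otherwise a minimal active dose was reported.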
# Mus musculus [4] = assay: Toxicity in ip dosed NMRI mouse assessed as writhings at 130 mg/kg, ip after 30 mins; type: organism-based; design: dose 130 mg/kg, route intraperitoneal; conditions: in vivo, 0.5 h
# Summary of the method: (§2)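 Adult male NMRI mice were dosed ip. Whole-animal pharmacological observation was made at the stated mg/kg dose, recording tremors, convulsions, writhing, impaired gait or mortality. Timing was 30 min post-dose.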
# Mus musculus [5] = assay: Toxicity in ip dosed NMRI mouse assessed as convulsions at 130 mg/kg, ip after 30 mins; type: organism-based; design: dose 130 mg/kg, route intraperitoneal; conditions: in vivo, 0.5 h; summary of the method: as §2
# Mus musculus [6] = assay: Protective index, ratio of TD50 for NMRI mouse to ED50 for antinociceptive activity in ip dosed NMRI mouse neuropathic pain model; type: functional
# Mus musculus [7] = assay: Protective index, ratio of TD50 for NMRI mouse to ED50 for anticonvulsant activity in ip dosed NMRI mouse by maximal electroshock seizure test; type: functional
# [8] = Neurotoxicity in ip dosed NMRI mouse after 30 mins by rotorod test; type: toxicity, organism-based; conditions: in vivo
# Summary of the method: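 Neurological impairment was scored by rotorod in adult male NMRI mice 30 min after ip dosing. TD50 in mg/kg was derived where possible, otherwise the maximal tolerated dose was given.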
# Mus musculus [9] = assay: Toxicity in ip dosed NMRI mouse assessed as tremors at 100 mg/kg, ip after 30 mins; type: organism-based; design: dose 100 mg/kg, route intraperitoneal; conditions: in vivo, 0.5 h; summary of the method: as §2
# Mus musculus [10] = assay: Anticonvulsant activity in NMRI mouse assessed as protection against maximal electroshock-induced seizure at 140 mg/kg, ip after 30 mins; type: functional; conditions: route intraperitoneal; summary of the method: as §1
# Mus musculus [11] = assay: Toxicity in ip dosed NMRI mouse assessed as impaired gait at 100 mg/kg, ip after 30 mins; type: organism-based; design: dose 100 mg/kg, route intraperitoneal; conditions: in vivo, 0.5 h; summary of the method: as §2
# [12] = Neurotoxicity in ip dosed albino CF-1 mouse by rotorod test; type: toxicity, organism-based; conditions: in vivo
# Mus musculus [13] = assay: Anticonvulsant activity in ip dosed albino CF-1 mouse assessed as protection against maximal electroshock-induced seizure after 0.5 hrs; type: functional; conditions: albino CF-1, ip
# Mus musculus [14] = assay: Anticonvulsant activity in ip dosed albino CF-1 mouse assessed as protection against maximal electroshock-induced seizure; type: functional; conditions: albino CF-1, ip
# [15] = Neurotoxicity in ip dosed albino CF-1 mouse by horizontal screen test; type: toxicity, organism-based; conditions: in vivo
# [16] = Neurotoxicity in ip dosed albino CF-1 mouse after 30 mins by rotorod test; type: toxicity, organism-based; conditions: in vivo
Compound,ED50 (Mus musculus [1]) [mg/kg],ED50 (Mus musculus [2]) [mg/kg],ED50 (Mus musculus [3]) [mg/kg],ED50 (Mus musculus [13]) [mg/kg],other results
NC(C(=O)NCc1ccccc1)c1ccc2ccccc2n1 (racemic),> 41,54,> 130,,Activity (Mus musculus [4]): Toxic; Activity (Mus musculus [5]): Toxic
NC(C(=O)NCc1ccccc1)c1cnc2ccccc2n1 (racemic),> 120,42,> 120,,
NC(C(=O)NCc1ccccc1)c1ccco1 (racemic),85,29,> 150,,Ratio TD50/ED50 (Mus musculus [6]): >5.1; Ratio TD50/ED50 (Mus musculus [7]): >1.8; TD50 at 0.5 h [8]: > 150 mg/kg
Cc1ccc(C(N)C(=O)NCc2ccccc2)o1 (racemic),,> 78,> 140,,minimal effective dose (Mus musculus [1]; read-out: MED): 100 mg/kg; Activity (Mus musculus [9]): Toxic; Activity (Mus musculus [10]): 100%; Activity (Mus musculus [11]): Toxic
CC(=O)NC(C(=O)NCc1ccccc1)c1cccs1 (racemic),,,,45,TD50 [12]: 30 mg/kg
CC(=O)NC(C(=O)NCc1ccccc1)c1cc2ccccc2s1 (racemic),,,,,ED50 (Mus musculus [14]): 100 mg/kg; TD50 [12]: 100 mg/kg
CC(=O)NC(C(=O)NCc1ccccc1)c1ccccc1 (racemic),,,,32,TD50 [15]: > 40 mg/kg
CC(=O)NC(C(=O)NCc1ccccc1)c1ccco1 (racemic),,,,10,TD50 at 0.5 h [16]: 40 mg/kg
CC(=O)NC(C(=O)NCc1ccccc1)c1ccccn1 (racemic),,,,11,TD50 [12]: 25 mg/kg
CC(=O)NC(C(=O)NCc1ccccc1)c1cnccn1 (racemic),,,,15,TD50 at 0.5 h [16]: 58 mg/kg
CC(=O)NC(C(=O)NCc1ccccc1)c1nccs1 (racemic),,,,12,TD50 at 0.5 h [16]: 69 mg/kg
CC(=O)NC(C(=O)NCc1ccccc1)c1ccc(C)o1 (racemic),,,,19,TD50 at 0.5 h [16]: 75 mg/kg
COC[C@@H](NC(C)=O)C(=O)NCc1ccccc1 [LACOSAMIDE],3.3,15,10,,Ratio TD50/ED50 (Mus musculus [6]): 1.3; Ratio TD50/ED50 (Mus musculus [7]): 5.8
CCC1(c2ccccc2)C(=O)NC(=O)NC1=O [PHENOBARBITAL],22,,,,
CCCC(CCC)C(=O)[O-].[Na+] [VALPROATE SODIUM],270,,,,
